Columns and labels:
[1] = Growth inhibition of human leukemia cells after 48 hrs by SRB assay; assay type: functional; settings: Leukemia cell; for CC50: read-out: LC50 (the source's name)
How it was run: (§1)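 Follow-up NCI panel testing over a 5-log dose range for each cell line. GI50, TGI and LC50 were monitored, with 5-fluorouracil run as the positive control. Values are grouped by tumour subpanel.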

[2] = Growth inhibition of human K562 cells at 10 uM after 48 hrs by SRB assay relative to control; assay type: functional; settings: K562, 48 h, read-out: GI
How it was run: (§2)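 NCI 60-cell-line panel, nine tumor subpanels; compounds tested at a single dose of 10 μM in the primary screen.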

[3] = Growth inhibition of human CNS cancer cells after 48 hrs by SRB assay; assay type: functional; settings: Cancer cell lines
How it was run: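 Five-log dose range against NCI tumor cell lines, monitoring GI50, TGI and LC50 for each cell line; MG-MID values derived across the panel; 5-fluorouracil positive control.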

[4] = Growth inhibition of human MALME-3M cells at 10 uM after 48 hrs by SRB assay relative to control; assay type: functional; settings: read-out: GI; how it was run: as §2
Cancer cell lines [5] = assay: Potency index, ratio of 5-fluorouracil GI50 to compound GI50 for human prostate cancer cells; assay type: functional
How it was run: (§3)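 GI50 for each cell line came from NCI panel testing over a 5-log dose range, with 5-fluorouracil tested alongside as the reference drug. The index relates the 5-fluorouracil GI50 to the compound GI50 within each tumour subpanel.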

[6] = Growth inhibition of human UACC257 cells at 10 uM after 48 hrs by SRB assay relative to control; assay type: functional; settings: UACC-257, 48 h, read-out: GI
How it was run: (§4)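 Primary screen across the full NCI 60 human tumour cell line panel, which covers nine tumour subpanels. A single dose of 10 μM was applied to each line, and growth was recorded for each cell line.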

[7] = Growth inhibition of human HCC2998 cells at 10 uM after 48 hrs by SRB assay relative to control; assay type: functional; settings: HCC 2998, 48 h, read-out: GI; how it was run: as §2
[8] = Growth inhibition of human HCT116 cells at 10 uM after 48 hrs by SRB assay relative to control; assay type: functional; settings: HCT-116, 48 h, read-out: GI; how it was run: as §2
[9] = Growth inhibition of human SN12C cells at 10 uM after 48 hrs by SRB assay relative to control; assay type: functional; settings: read-out: GI; how it was run: as §4
[10] = Growth inhibition of human U251 cells at 10 uM after 48 hrs by SRB assay relative to control; assay type: functional; settings: U-251, 48 h, read-out: GI; how it was run: as §4
Cancer cell lines [11] = assay: Potency index, ratio of 5-fluorouracil GI50 to compound GI50 for human breast cancer cells; assay type: functional; how it was run: as §3
[12] = Growth inhibition of human BT549 cells at 10 uM after 48 hrs by SRB assay relative to control; assay type: functional; settings: BT-549, 48 h, read-out: GI; how it was run: as §2
[13] = Growth inhibition of human ovarian cancer cells after 48 hrs by SRB assay; assay type: functional; settings: Cancer cell lines; how it was run: as §1
[14] = Growth inhibition of human NCI-H23 cells at 10 uM after 48 hrs by SRB assay relative to control; assay type: functional; settings: NCI-H23, 48 h, read-out: GI; how it was run: as §2
Cancer cell lines [15] = assay: Potency index, ratio of 5-fluorouracil GI50 to compound GI50 for human non-small cell lung cancer cells; assay type: functional; how it was run: as §3
Leukemia cell = assay: Potency index, ratio of 5-fluorouracil GI50 to compound GI50 for human leukemia cells; assay type: functional; how it was run: as §3
[16] = Growth inhibition of human LOXIMVI cells at 10 uM after 48 hrs by SRB assay relative to control; assay type: functional; settings: LOX IMVI, read-out: GI; how it was run: as §2
Melanoma cell = assay: Potency index, ratio of 5-fluorouracil GI50 to compound GI50 for human melanoma cells; assay type: functional; how it was run: as §3
[17] = Growth inhibition of human Caki1 cells at 10 uM after 48 hrs by SRB assay relative to control; assay type: functional; settings: CAKI-1, 48 h, read-out: GI; how it was run: as §2
[18] = Growth inhibition of human RXF393 cells at 10 uM after 48 hrs by SRB assay relative to control; assay type: functional; settings: RXF 393, 48 h, read-out: GI; how it was run: as §2
[19] = Growth inhibition of human PC3 cells at 10 uM after 48 hrs by SRB assay relative to control; assay type: functional; settings: PC-3, 48 h, read-out: GI; how it was run: as §2
[20] = Growth inhibition of human SW620 cells at 10 uM after 48 hrs by SRB assay relative to control; assay type: functional; settings: SW-620, 48 h, read-out: GI; how it was run: as §4
[21] = Growth inhibition of human ACHN cells at 10 uM after 48 hrs by SRB assay relative to control; assay type: functional; settings: read-out: GI; how it was run: as §2
[22] = Growth inhibition of human T47D cells at 10 uM after 48 hrs by SRB assay relative to control; assay type: functional; settings: read-out: GI; how it was run: as §4
Dihydrofolate reductase = target: T1, Dihydrofolate reductase (Bos taurus, UniProt P00376); assay: Inhibition of bovine liver DHFR preincubated for 2 mins followed by addition of FH2 as substrate and NADPH
T1 sequence (P00376 whole entry): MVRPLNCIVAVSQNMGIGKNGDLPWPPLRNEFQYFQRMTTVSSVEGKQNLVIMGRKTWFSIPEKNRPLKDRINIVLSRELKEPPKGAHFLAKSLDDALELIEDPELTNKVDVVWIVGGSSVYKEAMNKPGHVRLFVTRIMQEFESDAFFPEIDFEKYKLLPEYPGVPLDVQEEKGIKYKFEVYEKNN

Cancer cell lines [23] = assay: Potency index, ratio of 5-fluorouracil GI50 to compound GI50 for human colon cancer cells; assay type: functional; how it was run: as §3
[24] = Growth inhibition of human UACC62 cells at 10 uM after 48 hrs by SRB assay relative to control; assay type: functional; settings: UACC-62, 48 h, read-out: GI; how it was run: as §4
[25] = Growth inhibition of human SK-MEL-28 cells at 10 uM after 48 hrs by SRB assay relative to control; assay type: functional; settings: SK-MEL-28, 48 h, read-out: GI; how it was run: as §4
[26] = Growth inhibition of human Hs 578T cells at 10 uM after 48 hrs by SRB assay relative to control; assay type: functional; settings: read-out: GI; how it was run: as §2
[27] = Growth inhibition of human NCI-322M cells at 10 uM after 48 hrs by SRB assay relative to control; assay type: functional; settings: read-out: GI; how it was run: as §2
[28] = Growth inhibition of human SK-MEL-2 cells at 10 uM after 48 hrs by SRB assay relative to control; assay type: functional; settings: SK-MEL-2, 48 h, read-out: GI; how it was run: as §4
[29] = Growth inhibition of human NCI-H460 cells at 10 uM after 48 hrs by SRB assay relative to control; assay type: functional; settings: NCI-H460, 48 h, read-out: GI; how it was run: as §2
[30] = Growth inhibition of human NCI/ADR-RES cells at 10 uM after 48 hrs by SRB assay relative to control; assay type: functional; settings: read-out: GI; how it was run: as §2
[31] = Growth inhibition of human SF539 cells at 10 uM after 48 hrs by SRB assay relative to control; assay type: functional; settings: SF-539, 48 h, read-out: GI; how it was run: as §2
[32] = Growth inhibition of human A498 cells at 10 uM after 48 hrs by SRB assay relative to control; assay type: functional; settings: A498, 48 h, read-out: GI; how it was run: as §2

COc1ccc(-n2c(SCc3cc(OC)c(OC)c(OC)c3)nc3ccc(C)cc3c2=O)c(OC)c1
GI50 [1]: 2.5 µM | TGI [1]: 56.2 µM | CC50 [1]: > 100 µM | inhibition of growth at 10 µM [2]: 85.6% | GI50 [3]: 9.6 µM | LC50 (lethal concentration, 50% net cell kill) [3]: > 100 µM | TGI [3]: 84.6 µM | inhibition of growth at 10 µM [4]: 74.5% | RatioGI50 (Cancer cell lines [5]): 2 - 10 | inhibition of growth at 10 µM [6]: < 10% | inhibition of growth at 10 µM [7]: 54.5% | inhibition of growth at 10 µM [8]: 81.9% | inhibition of growth at 10 µM [9]: 54.8% | inhibition of growth at 10 µM [10]: 75.2% | RatioGI50 (Cancer cell lines [11]): 2 - 10 | inhibition of growth at 10 µM [12]: 67.9% | GI50 [13]: 5.1 µM | LC50 (50% lethal concentration) [13]: > 100 µM | TGI [13]: 86.7 µM | inhibition of growth at 10 µM [14]: 82.2% | RatioGI50 (Cancer cell lines [15]): 2 - 10 | RatioGI50 (Leukemia cell): 2 - 10 | inhibition of growth at 10 µM [16]: 68.4% | RatioGI50 (Melanoma cell): 2 - 10 | inhibition of growth at 10 µM [17]: 86.7% | inhibition of growth at 10 µM [18]: 80.4% | inhibition of growth at 10 µM [19]: 91.3% | inhibition of growth at 10 µM [20]: 27.9% | inhibition of growth at 10 µM [21]: 55.1% | inhibition of growth at 10 µM [22]: 66.9% | IC50 (Dihydrofolate reductase): 3 µM | RatioGI50 (Cancer cell lines [23]): 2 - 10 | inhibition of growth at 10 µM [24]: 75.6% | inhibition of growth at 10 µM [25]: 59.2% | inhibition of growth at 10 µM [26]: 93.3% | inhibition of growth at 10 µM [27]: 72% | inhibition of growth at 10 µM [28]: < 10% | inhibition of growth at 10 µM [29]: 95.4% | inhibition of growth at 10 µM [30]: 98.6% | inhibition of growth at 10 µM [31]: 80%

COc1cc(CSc2nc3ccc(Cl)cc3c(=O)n2Cc2ccccc2)cc(OC)c1OC
GI50 [1]: 3 µM | TGI [1]: 87.9 µM | CC50 [1]: > 100 µM | inhibition of growth at 10 µM [2]: 87.2% | GI50 [3]: 4.2 µM | LC50 (lethal concentration, 50% net cell kill) [3]: 81.8 µM | TGI [3]: 49.8 µM | inhibition of growth at 10 µM [4]: 61.2% | RatioGI50 (Cancer cell lines [5]): 2 - 10 | inhibition of growth at 10 µM [6]: 53.5% | inhibition of growth at 10 µM [7]: 50% | inhibition of growth at 10 µM [8]: 79.2% | inhibition of growth at 10 µM [32]: 76% | inhibition of growth at 10 µM [9]: 61.5% | inhibition of growth at 10 µM [10]: 67.2% | RatioGI50 (Cancer cell lines [11]): 2 - 10 | inhibition of growth at 10 µM [12]: 78.3% | GI50 [13]: 5.2 µM | LC50 (50% lethal concentration) [13]: > 100 µM | TGI [13]: 75.6 µM | inhibition of growth at 10 µM [14]: 74.9% | RatioGI50 (Cancer cell lines [15]): 2 - 10 | RatioGI50 (Leukemia cell): 2 - 10 | inhibition of growth at 10 µM [16]: 60.7% | RatioGI50 (Melanoma cell): 2 - 10 | inhibition of growth at 10 µM [17]: 73.3% | inhibition of growth at 10 µM [18]: 86.9% | inhibition of growth at 10 µM [19]: 44.9% | inhibition of growth at 10 µM [20]: 71.4% | inhibition of growth at 10 µM [21]: 59.7% | inhibition of growth at 10 µM [22]: 66.1% | IC50 (Dihydrofolate reductase): 4 µM | RatioGI50 (Cancer cell lines [23]): 2 - 10 | inhibition of growth at 10 µM [24]: 84.8% | inhibition of growth at 10 µM [25]: 56.3% | inhibition of growth at 10 µM [26]: 69.5% | inhibition of growth at 10 µM [27]: 52.5% | inhibition of growth at 10 µM [28]: 78.6% | inhibition of growth at 10 µM [29]: 79.5% | inhibition of growth at 10 µM [30]: 86.1% | inhibition of growth at 10 µM [31]: 94.2%

From ChEMBL document CHEMBL3860041, “Synthesis, biological evaluation and molecular modeling study of some new methoxylated 2-benzylthio-quinazoline-4(3H)-ones as nonclassical antifolates” (Bioorg Med Chem Lett, 2016)
